Bioassay records deposited in PubChem BioAssay by several laboratories.
Hits are enriched below; roughly 5.7% of the tested compounds scored in any of these assays.
CSC inhib: cancer stem cell viability inhibitors, primary screen, luminescence; cancer stem cell-like cells viability; inhibition, % at 7.5 µM; 300,000 compounds, 1.1% hits; AID 2717, 2010; in the data active = inhibition above about 75%; inconclusive = no clear call, values can overlap the other calls; tested in HMLE shEcad cells
SKKanGAS inh: S. pyogenes SKKanGAS growth inhibitors in kanamycin, primary screen, streptokinase expression inhibitor project, SKKanGAS strain, BacTiter-Glo luminescence; 6 h; 300,000 compounds, 1.3% hits; inhibition, % at 7.5 µM; AID 1662, 2009;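 active = mean replicate score, as percent of positive control median, at least 50; inconclusive = mean below 50 but one replicate at or above 50; inactive = mean and every replicate below 50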;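 also: strain carries kanamycin resistance gene driven by streptokinase promoter and grows in 40 µg/ml kanamycin; loss of luminescence reflects streptokinase promoter inhibition or plain growth inhibition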
Calb FLC: C. albicans growth inhibition with fluconazole, primary screen, CaCi-2 strain, Alamar Blue fluorescence. growth inhibition, % (concentration not given with the values). C. albicans CaCi-2 (fluconazole-resistant clinical isolate) + fluconazole, 48 h. AID 1979, 2009. 300,000 compounds, 0.57% hits;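 active = growth inhibition above about 58% in most replicates, limit read from the data, passing the limit was not always enough; inconclusive = exactly half the replicates above a set limit; inactive = most replicates below a set limit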;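 also: all wells also contain fluconazole at 8 µg/ml as a sub-toxic cotreatment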
Beta apoptosis: inhibitors of cytokine-induced beta cell apoptosis, primary screen, luminescence; INS-1E cytokine-induced death, ATP luminescence, 48 h; percent of positive-control rescue, neutral wells zero; protection from apoptosis, % (concentration not given with the values); 300,000 compounds, 0.8% hits; AID 435005, 2010;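 active = Every replicate reaches about 75%, or at least half do and their mean reaches it too, limit read from the data; inconclusive = At least half of replicates reach the limit but their mean does not; inactive = Under half of replicates reach the limit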;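 also: higher means more ATP so stronger rescue from cytokine killing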
Mdm2 MdmX PPI: inhibitors of human Mdm2-MdmX association, primary screen, cell-based, luminescence, split luciferase, SaOS-2, uHTS | SaOS-2 split-luciferase Mdm2/MdmX complementation | inhibition, % at 8 µM | 330,000 compounds, 3% hits;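 active = inhibition of at least 50% at 8 µM in the primary screen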
Target sequence (O15151 whole entry, looked up): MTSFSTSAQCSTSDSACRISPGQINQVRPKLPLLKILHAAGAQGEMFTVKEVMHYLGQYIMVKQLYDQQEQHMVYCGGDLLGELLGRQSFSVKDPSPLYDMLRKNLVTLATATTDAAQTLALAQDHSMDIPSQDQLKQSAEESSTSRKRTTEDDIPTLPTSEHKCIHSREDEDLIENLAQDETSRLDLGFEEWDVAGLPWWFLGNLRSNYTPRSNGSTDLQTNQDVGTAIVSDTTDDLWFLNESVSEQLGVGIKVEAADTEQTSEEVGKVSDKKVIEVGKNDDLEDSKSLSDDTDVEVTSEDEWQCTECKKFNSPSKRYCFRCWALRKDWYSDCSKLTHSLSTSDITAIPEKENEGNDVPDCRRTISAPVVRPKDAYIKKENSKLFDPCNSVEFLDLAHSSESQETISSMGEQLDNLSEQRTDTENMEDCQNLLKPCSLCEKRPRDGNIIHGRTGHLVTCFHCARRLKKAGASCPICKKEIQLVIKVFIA
Target sequence (Q00987 whole entry, looked up): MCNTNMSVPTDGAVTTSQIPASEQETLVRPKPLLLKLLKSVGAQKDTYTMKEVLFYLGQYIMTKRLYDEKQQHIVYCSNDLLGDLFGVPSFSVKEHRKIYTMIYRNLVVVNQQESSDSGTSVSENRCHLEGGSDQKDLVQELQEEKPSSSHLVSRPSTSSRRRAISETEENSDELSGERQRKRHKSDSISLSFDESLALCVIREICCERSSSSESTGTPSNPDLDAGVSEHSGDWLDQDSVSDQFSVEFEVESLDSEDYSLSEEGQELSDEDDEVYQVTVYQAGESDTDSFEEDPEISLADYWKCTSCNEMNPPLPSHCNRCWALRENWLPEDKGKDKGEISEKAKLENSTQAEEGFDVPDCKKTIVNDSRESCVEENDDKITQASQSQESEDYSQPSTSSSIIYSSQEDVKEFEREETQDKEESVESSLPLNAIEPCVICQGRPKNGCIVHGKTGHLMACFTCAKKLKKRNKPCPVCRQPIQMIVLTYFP
T cruzi inh: inhibitors of intracellular T. cruzi growth, primary screen, luminescence, NIH3T3 host cells | T. cruzi beta-gal in NIH3T3, 90 h | inhibition, % (test concentration not listed) | 300,000 compounds, 1.4% hits | AID 1885, 2009;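 active = mean inhibition across valid replicates above about 55%, limit read from the data; inconclusive = mean below that limit but half or more replicates reach it; inactive = mean below it, under half of replicates reach it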;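 also: signal also drops with host cell toxicity which is not excluded here; higher percent means less beta-gal luminescence so fewer parasites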
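assay system = mouse NIH/3T3 fibroblasts infected with β-gal-expressing T. cruzi Tulahuen C4 | input = 5,000 NIH/3T3 host cells per well | buffer or medium = DMEM plus 2% FBS | timing = 3 h host attachment, then at least 90 h co-culture | measured by = GalScreen luminescence, 60 min | evaluation = luminescence reflecting intracellular parasite burden, expressed as percent inhibition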
Mdm2 MdmX conf: Mdm2-MdmX complex disruptors, retested hits, confirmation, luminescence, single concentration; inhibition, % at 8 µM; 10,000 compounds, 55% hits; shares compounds with Mdm2 MdmX PPI; AID 489028, 2010; Mdm2-MdmX binding, luminescent assay; in the data active = inhibition above about 40%
Full FLuc ctr: full-length luciferase signal inhibition, confirmation, counter-screen for Mdm2/MdmX interaction inhibitor project, cell-based, single concentration, SaOS-2; shares compounds with Mdm2 MdmX PPI; SaOS-2 full-length luciferase counterscreen, luminescence; inhibition, % at 8 µM; 6,200 compounds, 77% hits; AID 504607, 2011;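 active = mean inhibition at 8 µM reaching about 37%, which flags the compound as non-specific, limit read from the data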;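 also: p53-null SaOS-2 cells with luciferase driven by a doxycycline-inducible promoter; compound on cells about two nights before reading with doxycycline added after day one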
Numbers stand for hits.

CC(=O)C1C(=O)C=C(c2cccs2)CC1c1ccccc1 (stereo not given) was read as CSC inhib inactive, SKKanGAS inh inactive, Calb FLC inactive, Beta apoptosis inactive, Mdm2 MdmX PPI inactive and T cruzi inh inactive.
Screening NCCCNc1nc(N)c([N+](=O)[O-])c(NC2CCCCC2)n1 returned CSC inhib inactive, SKKanGAS inh inactive, Calb FLC inactive, Beta apoptosis inactive, Mdm2 MdmX PPI 73, T cruzi inh inactive, Mdm2 MdmX conf 70 and Full FLuc ctr 56.
Screening CCOc1ccccc1CNC(=O)C1CCN(c2nnc(C)c3c(C)n(-c4ccc(C)cc4)nc23)CC1 returned CSC inhib inactive, SKKanGAS inh inactive, Calb FLC inactive, Beta apoptosis inactive, Mdm2 MdmX PPI 99.8, T cruzi inh 57.2, Mdm2 MdmX conf 75.5 and Full FLuc ctr inactive.
Screening O=C(CCl)Nc1cccc(-c2cnc3ccccc3n2)c1 returned CSC inhib inactive, SKKanGAS inh inactive, Calb FLC inactive, Beta apoptosis inactive, Mdm2 MdmX PPI 97, T cruzi inh inactive, Mdm2 MdmX conf 99 and Full FLuc ctr 55.
`COCCN1C(=O)C(=O)/C(=C(/O)c2ccc(S(=O)(=O)N3CCOCC3)cc2)C1c1cccc(OC)c1` (stereo not given) gave CSC inhib inactive, SKKanGAS inh inactive, Calb FLC inactive, Beta apoptosis inactive, Mdm2 MdmX PPI inactive and T cruzi inh inactive.
Screening O=C(C1=C[C@@H](c2ccccc2)C[C@@H](OCc2ccc(CO)cc2)O1)N1CCN(Cc2ccc3c(c2)OCO3)CC1 returned CSC inhib inactive, SKKanGAS inh inactive, Calb FLC inactive, Beta apoptosis inactive, Mdm2 MdmX PPI 51.9, T cruzi inh inactive, Mdm2 MdmX conf 47.8 and Full FLuc ctr 69.3.
Screening Cc1oc(-c2ccc(Cl)cc2)cc1C(=O)/C(C#N)=C/Nc1ccccc1 returned CSC inhib inactive, SKKanGAS inh inactive, Calb FLC inactive, Beta apoptosis inactive, Mdm2 MdmX PPI 62, T cruzi inh inactive and Mdm2 MdmX conf inactive.
For COc1ccc2c(c1)O[C@@H](c1cccc(C(F)(F)F)c1)[C@H](OC(=O)Nc1ccc(OC(F)F)cc1)C2=O the results were CSC inhib inactive, Beta apoptosis inactive and Mdm2 MdmX PPI inactive.
For CCn1c2ccccc2c2cnc(N=CN(C)C)c(C#N)c21 the results were CSC inhib inactive, SKKanGAS inh inactive, Calb FLC inactive, Beta apoptosis inactive, Mdm2 MdmX PPI 75.6, T cruzi inh inactive, Mdm2 MdmX conf 87.2 and Full FLuc ctr inactive.
`CCCCn1c(NCCO)nc2ccccc21` gave CSC inhib inactive, SKKanGAS inh inactive, Calb FLC inactive, Beta apoptosis inactive, Mdm2 MdmX PPI inactive and T cruzi inh inactive.
Screening Cc1ccc(-c2cc(C(F)F)nc3sc4c(=O)[nH]cnc4c23)cc1 returned CSC inhib inactive, Beta apoptosis inactive, Mdm2 MdmX PPI 70.9 and Mdm2 MdmX conf inactive.
CCOC(=O)C1=C(C)N(CCCC(=O)O)C(=O)NC1c1ccc(C(F)(F)F)cc1 (stereo not given) was read as SKKanGAS inh inactive, Calb FLC inactive, Mdm2 MdmX PPI inactive and T cruzi inh inactive.
Cc1ccc(OCCn2cnc3c(N)ncnc32)cc1 was read as CSC inhib inactive, SKKanGAS inh inactive, Calb FLC inactive, Beta apoptosis inactive, Mdm2 MdmX PPI 72, T cruzi inh inactive and Mdm2 MdmX conf inactive.
`COCCn1nnnc1C(c1ccccn1)N1CCN(c2cc(Cl)ccc2C)CC1` (stereo not given) gave CSC inhib inactive, SKKanGAS inh inactive, Calb FLC inactive, Beta apoptosis inactive, Mdm2 MdmX PPI inactive and T cruzi inh inactive.
COc1ccc(-c2oc(=O)c3cc(OC)c(OC)cc3c2C#C[C@]2(O)CC[C@H]3[C@@H]4CCc5cc(OC)ccc5[C@H]4CC[C@@]32C)cc1 was read as CSC inhib inactive, Beta apoptosis inactive, Mdm2 MdmX PPI 69.8 and Mdm2 MdmX conf inactive.
Screening COc1ccc(Br)cc1/C=C/C(=O)Nc1ccc(C)cc1 returned CSC inhib inactive, SKKanGAS inh inactive, Calb FLC inactive, Beta apoptosis inactive, Mdm2 MdmX PPI inactive and T cruzi inh inactive.
CCOc1ccc(OCC)c(NC(=O)CSc2nnc(C3CC3)n2CC)c1 was read as CSC inhib inactive, SKKanGAS inh inactive, Calb FLC inactive, Beta apoptosis inactive, Mdm2 MdmX PPI inactive and T cruzi inh inactive.
Cc1cc(NCc2ccccc2)n2ncc(-c3ccccc3)c2n1 was read as CSC inhib inactive, SKKanGAS inh inactive, Calb FLC inactive, Beta apoptosis inactive, Mdm2 MdmX PPI inactive and T cruzi inh inactive.
For CN(C)Cc1c(C(=O)N/N=C/c2cccc(OCc3ccc(F)cc3)c2)nnn1-c1nonc1N the results were CSC inhib inactive, SKKanGAS inh inactive, Calb FLC inactive, Beta apoptosis inactive, Mdm2 MdmX PPI inactive and T cruzi inh inactive.
Screening CCOC(=O)C1=C(C)N=c2s/c(=C3/C(=O)Nc4ccccc43)c(=O)n2C1c1ccc(C)cc1 (stereo not given) returned CSC inhib inactive, SKKanGAS inh inactive, Calb FLC inactive, Beta apoptosis inactive, Mdm2 MdmX PPI 70, T cruzi inh inactive and Mdm2 MdmX conf inactive.
`CCN(CC)C(=O)CN1C(=O)/C(=C/c2ccccc2)SC1=S` gave CSC inhib inactive, SKKanGAS inh inactive, Calb FLC inactive, Beta apoptosis inactive, Mdm2 MdmX PPI 63, T cruzi inh inactive, Mdm2 MdmX conf 45 and Full FLuc ctr inactive.
For COc1ccc(/C=N\NC(=O)c2c(C)nc3ccc(Br)cn23)cc1 the results were CSC inhib inactive, SKKanGAS inh inactive, Calb FLC inactive, Beta apoptosis inactive, Mdm2 MdmX PPI 59.1, T cruzi inh inactive, Mdm2 MdmX conf 51.9 and Full FLuc ctr 48.8.
Screening Cc1ccc(OC(=O)c2oc3ccc(F)cc3c2C)c(C)c1 returned CSC inhib inactive, SKKanGAS inh inactive, Calb FLC inactive, Beta apoptosis inactive, Mdm2 MdmX PPI 52, T cruzi inh inactive and Mdm2 MdmX conf inactive.
Screening CCN(CC(=O)Nc1cc(Cl)ccc1C)C(=O)CCS(=O)(=O)c1ccc(Cl)cc1 returned CSC inhib inactive, SKKanGAS inh inactive, Calb FLC inactive, Beta apoptosis inactive, Mdm2 MdmX PPI inactive and T cruzi inh inactive.
